Test results reported in article PMC5474308 (Biochimica et biophysica acta, 2015).
Where two headings read alike, the source gives them in different places. Ends that are not written are not given here.

Key:
[1] = system: PAK2 (pT402) in pancreatic acini; assay: Effect of post-receptor stimulants on T402 PAK2 phosphorylation; assay type: cell-based, rat; settings: 1 μM each, 5 min
[2] = system: PAK2 (pT402) in pancreatic acini; assay type: cell-based, rat
[3] = system: PAK2 (pT402) in pancreatic acini; assay type: cell-based, rat; settings: for PAK2 inhibition: IPA-3 40 μM, 15 min
[4] = system: rat pancreatic acinar cells (amylase release); assay: Effect of PAK2 inhibition on amylase release; assay type: cell-based; settings: for Amylase secretion (% total), inhibitor with CCK 0.01 nM: 40 μM inhibitor/analogue + CCK 0.01 nM, CCK alone 11.9 ± 2.2; for Amylase secretion (% total), inhibitor with CCK 0.01 nM / Amylase secretion (% total), inhibitor with CCK 0.1 nM / Amylase secretion (% total), inhibitor with bombesin / Amylase secretion (% total), inhibitor without secretagogue / Amylase secretion (% total), no inhibitor: 30 min; for Amylase secretion (% total), inhibitor with CCK 0.1 nM: 40 μM inhibitor/analogue + CCK 0.1 nM, CCK alone 15.7 ± 0.4; for Amylase secretion (% total), inhibitor with bombesin: 40 μM inhibitor/analogue + bombesin 10 nM, bombesin alone 15.2 ± 0.8; for Amylase secretion (% total), inhibitor without secretagogue: 40 μM inhibitor/analogue, no secretagogue; for Amylase secretion (% total), no inhibitor: 5–10 experiments, untreated 3.8 ± 0.3, p<0.05 vs control
Method in brief: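 Secretagogues were CCK (0.01 or 0.1 nM) or bombesin (10 nM). Amylase released over a 30 min incubation was measured with Phadebas reagent and expressed as % of total cellular amylase. Means of 5–10 experiments.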

[5] = system: ERK1/2 (p42/44) in pancreatic acini; assay: Effect of PAK2 inhibition on ERK1/2; assay type: cell-based, rat
[6] = system: PAK2 (pT402) in pancreatic acini; assay: PAK2 T402 phosphorylation after stimulation by secretagogues and growth factors; assay type: cell-based, rat; settings: for PAK2 activation (abstract, words): rat pancreatic acini; for effect on phosphorylation of (T402) PAK2: VIP 10 nM, secretin 10 nM, endothelin 1 10 nM, 1 min; for T402 PAK2 phosphorylation by growth factors, % of control: EGF 10 nM 5 min, bFGF 100 ng/ml 5 min, PDGF 100 ng/ml 10 min (p<0.05), insulin 1 μM 10 min (p=0.08), 5 independent experiments; for effect of growth factors on PAK2 threonine 402 phosphorylation: IGF-1 100 nM 10 min, HGF 1 nM 10 min, insulin 1 μM 10 min
[7] = system: PAK2 (pT402) in pancreatic acini; assay: Time course of CCK and EGF stimulation of PAK2 T402 phosphorylation; assay type: cell-based, rat; settings: for T402 PAK2 phosphorylation at 1 minute: 1 min; for T402 PAK2 phosphorylation at 1 minute / duration of increase in phospho-T402 PAK2 / time of maximum T402 PAK2 phosphorylation: CCK 100 nM or EGF 10 nM
[8] = system: PAK2 (pT402) in pancreatic acini; assay: Dose-response effect of CCK and CCK-JMV on T402 PAK2 phosphorylation; assay type: cell-based, rat; settings: 3 min
Method in brief: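 Rat pancreatic acini were dispersed by collagenase and pre-incubated 2 h at 37 °C in HEPES-buffered (pH 7.45) standard incubation solution. They were then exposed for 3 min to graded concentrations of CCK or the test peptide, and lysed. Read-out was pT402 PAK2 western blot with total PAK2 as loading control, by chemiluminescence densitometry. Values are % of 100 nM CCK response; n=5; EC50 by curve fitting.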

[9] = system: CCK1 / CCK2 receptors in pancreatic acini (pT402 PAK2); assay type: cell-based, rat; settings: gastrin (CCKB agonist) 10 nM, A71378 (CCKA receptor agonist) 30 nM, 1 min

CNc1ccc2oc(C[C@H]3O[C@@]4(CC[C@H]3C)O[C@H]([C@H](C)C(=O)c3ccc[nH]3)[C@H](C)C[C@H]4C)nc2c1C(=O)O [A23187]
effect on PAK2 phosphorylation [1]: have no effect on PAK2

CN(C)CCCn1cc(C2=C(c3c[nH]c4ccccc34)C(=O)NC2=O)c2ccccc21 [GFX]
TPA-induced pT402 PAK2 phosphorylation after pretreatment ([2]; pretreatment GF109203X 5 μM 1 h, then TPA 1 μM 5 min, TPA alone 319±45): 100±26 % of control

Oc1ccc2ccccc2c1SSc1c(O)ccc2ccccc12 [IPA-3, 1,1′-Dithiodi-2-naphthtol]
PAK2 inhibition [3]: 70% | PAK2 inhibition ([3]; listed as IPA3): approximately 70% | basal pT402 PAK2 phosphorylation with inhibitor ([3]; PP2 10 μM 1 h or IPA-3 40 μM 15 min, no stimulant): 32±6 % of control | effect on CCK-activation of PAK2 (abstract, words) ([3]; rat pancreatic acini): partially inhibited | reduction of bombesin-induced increase in amylase release ([4]; 40 μM IPA3, bombesin 10 nM): 55 % of the maximal bombesin-induced stimulation | reduction of CCK-induced increase in amylase release ([4]; 40 μM IPA3, both concentrations of CCK (0.01, 0.1 nM)): 63 % of maximal CCK stimulation | Amylase secretion (% total), inhibitor with CCK 0.01 nM [4]: 7.5 ± 1.3ˆ % total | Amylase secretion (% total), inhibitor with CCK 0.1 nM [4]: 9.6 ± 0.6ˆ % total | Amylase secretion (% total), inhibitor with bombesin [4]: 10.3± 0.9ˆ % total | Amylase secretion (% total), inhibitor without secretagogue [4]: 5.2 ± 0.5 % total | effect on amylase release induced by CCK or bombesin (abstract, words) ([4]; rat pancreatic acini): reduced | CCK induced phosphorylation of p42/44 with inhibitor ([5]; IPA-3 40 μM, then CCK 0.3 nM, p<0.05): 64±4 % of CCK 0.3 nM alone | effect on CCK-induced ERK1/2 activation (abstract, words) ([5]; rat pancreatic acini): reduced

Oc1ccc2cc(SSc3ccc4cc(O)ccc4c3)ccc2c1 [Pir 3,5, 6,6′-Dithiodi-2-naphthtol]
Amylase secretion (% total), inhibitor with CCK 0.01 nM [4]: 12.6 ± 0.8 % total | Amylase secretion (% total), inhibitor with CCK 0.1 nM [4]: 14.7± 1.0 % total | Amylase secretion (% total), inhibitor with bombesin [4]: 14.4 ± 1.2 % total | Amylase secretion (% total), inhibitor without secretagogue [4]: 4.3 ± 0.9 % total | effect on stimulated enzyme secretion ([4]; Pir3,5 40 μM, CCK or bombesin): had no effect on stimulated enzyme secretion

CCCCCCCCCCCCCC(=O)O[C@@H]1[C@@H](C)[C@@]2(O)[C@@H](C=C(CO)C[C@]3(O)C(=O)C(C)=C[C@@H]23)[C@@H]2C(C)(C)[C@]12OC(C)=O [TPA, 12-O-tetradecanoylphorbol-13-acetate]
PAK2 activation (abstract, words) [6]: activated

C[N+](C)(C)CCOC(N)=O [carbachol]
PAK2 activation (abstract, words) [6]: activated

COOH-terminal octapeptide of cholecystokinin [CCK]
PKC-independent activation of PAK2 that was also PLC-independent ([2]; CCK1 receptor stimulation): 40% | T402 PAK2 phosphorylation at 1 minute ([7]; mean ± S.E. of 5 experiments): 275±17 % of control | T402 PAK2 phosphorylation at 3 min ([7]; 3 min, CCK 100 nM, mean ± S.E. of 5 experiments, p<0.05): 298±26 % of control | duration of increase in phospho-T402 PAK2 [7]: over 15 min | time of maximum T402 PAK2 phosphorylation [7]: 3 min | subsequent partial decrease of PAK2 activation after rapid increase ([7]; CCK 100 nM, sustained over time): 40% | maximal stimulation of T402 PAK2 phosphorylation ([8]; 100 nM CCK): 452±70 % of control | concentration at which increase in T402 PAK2 phosphorylation is detectable [8]: 10 pM | concentration of maximal stimulation of T402 PAK2 phosphorylation [8]: 100 nM | increase in amylase release ([4]; 0.01 nM CCK): 313±57% | increase in amylase release ([4]; 0.1 nM CCK): 413±11% | Amylase secretion (% total), no inhibitor ([4]; CCK 0.01 nM): 11.9 ± 2.2 % total | Amylase secretion (% total), no inhibitor ([4]; CCK 0.1 nM): 15.7 ± 0.4 % total | PAK2 activation (abstract, words) [6]: activated

Endothelin-1: interacts with ET-1 and ET-3 receptors in the pancreatic acinar cell (CSCSSLMDKECVYFCHLDIIW; ends and bridges not checked; cysteine pairing not given here; UniProt P05305 53-73, looked up)
effect on phosphorylation of (T402) PAK2 [6]: did not produce any effect upon T402 PAK2 phosphorylation

Epidermal growth factor [EGF]
T402 PAK2 phosphorylation at 1 minute ([7]; mean ± S.E. of 5 experiments): 300±30 % of control | duration of increase in phospho-T402 PAK2 [7]: ≤ 3 min | time of maximum T402 PAK2 phosphorylation [7]: 1 min | T402 PAK2 phosphorylation by growth factors, % of control [6]: 195±28 of control | PAK2 activation (abstract, words) [6]: activated

Insulin: pancreatic growth factor
T402 PAK2 phosphorylation by growth factors, % of control [6]: 210±44 of control | effect of growth factors on PAK2 threonine 402 phosphorylation [6]: did not quite reach statistical significance

basic fibroblast growth factor [bFGF]
T402 PAK2 phosphorylation by growth factors, % of control [6]: 228±37 of control | PAK2 activation (abstract, words) [6]: activated

bombesin: pancreatic secretagogue that activates phospholipase C
Amylase secretion (% total), no inhibitor ([4]; bombesin 10 nM): 15.2 ± 0.8 % total | PAK2 activation (abstract, words) [6]: activated

gastrin
effect of selective receptor agonist on pT402 PAK2 phosphorylation [9]: did not produce any increase in pT402 PAK2 phosphorylation

hepatocyte growth factor [HGF]
effect of growth factors on PAK2 threonine 402 phosphorylation [6]: had no effect

insulin-like growth factor 1 [IGF-1]
effect of growth factors on PAK2 threonine 402 phosphorylation [6]: had no effect

platelet-derived growth factor [PDGF]
T402 PAK2 phosphorylation by growth factors, % of control [6]: 240±44 of control | PAK2 activation (abstract, words) [6]: activated

secretin: gastrointestinal hormone activating adenylate cyclase
effect on phosphorylation of (T402) PAK2 [6]: did not increase phosphorylation of (T402) PAK2

vasoactive intestinal peptide (HSDAVFTDNYTRLRKQMAVKKYLNSILN; ends and bridges not checked; UniProt P01282 125-152, looked up) [VIP]
effect on phosphorylation of (T402) PAK2 [6]: did not increase phosphorylation of (T402) PAK2
